Source: PubChem BioAssay
Only some compounds are listed: those with a hit (about 3.4% of all), similar ones and a draw of the others.
Redox H2O2 prof: compounds producing H2O2 with reducing agent – biochemical, NIH compound library profiling, artefact control for MLSCN library redox annotation, primary screen | DTT-dependent redox cycling H2O2, phenol red/HRP absorbance; 100% = 100 µM peroxide control, 0% = buffer | activation, % at 10 µM | 200,000 tested, 0.03% active | AID 878;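 active = activation of at least 50% relative to the plate's high and low controls in the primary single-dose screen; inactive = activation below 50%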;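 note: compound incubated with DTT at 0.8 mM final as the reducing agent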
Mdm2 ligase inh: Mdm2 E3 ligase (human) inhibition. cell-based MDM2 ubiquitination luciferase reporter, 2 h; 0 = plate control, 100 = twice control, blank-subtracted. signal enhancement, % at 5 µM. 210,000 tested, 0.11% active;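 active = signal enhancement of 30% or more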;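 note: luminescence tracks abundance of the self-degrading MDM2-luciferase fusion protein; higher signal means inhibition of MDM2 E3 ligase activity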
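Assay system: mammalian cells stably expressing self-ubiquitinating, self-degrading MDM2 E3–luciferase fusion. Quantity: 2000 cells in each well. Medium: DMEM culture medium. Compound dosing: single-point 5 µM. Timing: cell settling 4 h, compound treatment 2 h, both 37 °C. Technique: luciferase luminescence. Read-out basis: percent signal gain over controls, blank-subtracted. Benchmarks: plate controls and plate blanks.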
p97 ATPase inh: human p97 ATPase inhibition. P55072. recombinant p97 ATPase, Kinase-Glo ATP luminescence, 3 h. inhibition, % at 8 µM. 220,000 tested, 0.42% active; in the data active = inhibition above about 15%;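 note: 0% = DMSO vehicle and 100% = wells lacking enzyme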
Cl transport mod: KCC2 (human) Cl- transport modulation; B-score of Tl+ flux slope (higher = more flux/activation; lower = inhibition) at 10 µM; KCC2 cells, thallium flux FluoZin-2 fluorescence; 190,000 tested, 2.2% active;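 active = thallium flux slope and its plate-corrected score both differing from the plate sample mean at a set confidence after two filtering rounds, in either direction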;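 note: slope of fluorescence scaled to starting intensity during 10 to 20 s after thallium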
PKD1 inh: inhibitors of human PKD1 kinase | Q15139 | PKD1 kinase fluorescence polarization assay | inhibition, % (test concentration not listed) | 200,000 tested, 0.056% active | AID 797; in the data active = inhibition above about 50%
Target sequence (Q15139 whole entry, looked up): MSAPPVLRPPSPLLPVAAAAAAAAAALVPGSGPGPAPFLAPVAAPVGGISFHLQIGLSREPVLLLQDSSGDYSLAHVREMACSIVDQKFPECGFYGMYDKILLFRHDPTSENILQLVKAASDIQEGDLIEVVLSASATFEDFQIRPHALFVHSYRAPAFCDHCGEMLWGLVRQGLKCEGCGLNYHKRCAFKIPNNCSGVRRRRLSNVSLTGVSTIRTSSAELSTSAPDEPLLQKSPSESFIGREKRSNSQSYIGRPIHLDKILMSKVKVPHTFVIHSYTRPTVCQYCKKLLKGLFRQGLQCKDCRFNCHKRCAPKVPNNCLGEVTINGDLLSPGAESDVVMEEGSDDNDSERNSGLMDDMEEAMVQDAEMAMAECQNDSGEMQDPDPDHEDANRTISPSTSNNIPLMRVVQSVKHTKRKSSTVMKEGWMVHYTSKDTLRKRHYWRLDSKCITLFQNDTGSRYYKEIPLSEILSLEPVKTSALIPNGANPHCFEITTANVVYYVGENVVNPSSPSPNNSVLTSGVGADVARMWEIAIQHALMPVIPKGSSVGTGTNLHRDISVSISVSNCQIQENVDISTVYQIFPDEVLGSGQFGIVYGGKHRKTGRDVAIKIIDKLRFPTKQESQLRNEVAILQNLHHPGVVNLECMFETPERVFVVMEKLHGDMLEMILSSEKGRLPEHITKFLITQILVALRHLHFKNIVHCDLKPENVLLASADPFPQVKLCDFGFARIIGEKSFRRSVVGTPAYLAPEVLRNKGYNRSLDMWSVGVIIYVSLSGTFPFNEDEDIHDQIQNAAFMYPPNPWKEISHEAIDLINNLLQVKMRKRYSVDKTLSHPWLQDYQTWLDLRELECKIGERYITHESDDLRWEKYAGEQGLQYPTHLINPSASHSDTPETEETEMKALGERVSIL
ROMK primary: modulators of human ROMK potassium channel. P48048. B-score at 10 µM. AID 1918. 130,000 tested, 2% active. Tet-inducible ROMK, thallium flux fluorescence; actives lie on both sides;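 active = signal ratio slope over the read window, or its plate-corrected B-score, at least 3 SD from the plate mean, either direction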;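 note: B-score of the F/F0 ratio slope over 7 to 12 s after thallium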
p97 confirm: confirmation of human p97 ATPase inhibitors. shares compounds with p97 ATPase inh. recombinant p97 ATPase, Kinase-Glo ATP luminescence. inhibition, % at 8 µM. 760 tested, 44% active;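 active = percent inhibition of p97 ATPase above a set limit, the primary screen's mean plus 3 SD, cut at about 15% in these data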;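 note: 0% = DMSO wells and 100% = wells lacking p97 protein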
* marks the source's active call; other numbers are inactive results; . = no result given.

SMILES	Redox H2O2 prof	Mdm2 ligase inh	p97 ATPase inh	Cl transport mod	PKD1 inh	ROMK primary	p97 confirm
CCc1nnc(NS(=O)(=O)c2ccc(NC(=S)Nc3ccc(F)cc3)cc2)s1	0	-4	17*	-0.16	-15	.	3
Cc1ccc(NC(=S)Nc2cccc3cnccc23)cc1C	0	-2	24*	0.019	7	0.01	3
COc1cc(C(N)=O)cc(Cl)c1OCc1ccccc1	0	-1	3	0.039	-1	-0.72	.
NC(=O)CC1Nc2cccc3cccc(c23)NC1=O (stereo not given)	1	-20	35*	0.24	-4	.	9
COc1ccc(NC(=O)c2cccs2)cc1O	-3	-9	-2	.	-6	.	.
COc1ccc(-c2coc3cc(O)ccc3c2=O)cc1OC	0	-23	6	.	-13	0.06	.
Nc1c(C(=O)Nc2ccccc2)sc2nc(-c3ccco3)ccc12	0	-12	19*	.	-21	0.08	18*
c1coc(-c2nc(-c3ccco3)c(-c3ccco3)nc2-c2ccco2)c1	0	-16	40*	0.032	14	.	9
Nc1nc(CCl)nc(Nc2ccc3ccccc3c2)n1	.	-28	36*	-2	.	.	38*
c1nnnn1C12CC3CC(CC(C3)C1)C2	12	-8	4	0.32	-3	.	.
COc1ccc2nc(N/C(N)=N/C(=S)Nc3cccc(C)c3)nc(C)c2c1	1	-3	6	-0.21	4	.	.
O=C(O)c1cccc(Nc2ncnc3ccc(Br)cc23)c1	.	-5	17*	0.013	.	.	21*
CS(=O)(=O)c1sc(C#N)c2c1C(=O)CC(c1ccccc1)C2 (stereo not given)	.	-19	25*	.	.	.	22*
C#CCOCCOCCOCCNc1nc(N2CCN(C(=O)[C@H]([C@@H](C)CC)n3cc([C@@H](N)Cc4ccc(O)cc4)nn3)CC2)nc(N2CCN(C(=O)[C@H](Cc3cc4ccccc4[nH]3)n3cc([C@@H](N)C(C)CC)nn3)CC2)n1 (stereo not given in full)	-1	.	9	-0.16	6	.	.
N#CC1=C(N)Oc2cc(Nc3ccccc3)ccc2C1c1ccncc1 (stereo not given)	7	-16	20*	.	-6	.	33*
CCN(CC)c1ccc(/C=N/NC(=O)CN2CCCc3ccccc32)cc1	0	.	6	-1.9	2	-0.64	.
Nc1c(C(=O)OCC2CCCO2)c2nc3ccccc3nc2n1C1CCCC1 (stereo not given)	-1	-11	17*	.	6	-1.2	5
Cc1ccc(S(=O)c2ccc(NC(=O)C3CC3)cc2C#N)cc1 (stereo not given)	11	-18	17*	.	1	-0.16	3
Cc1ccc(/C=N/OC(=O)c2c(C)noc2-c2snnc2C)cc1	.	-12	-3	0.32	.	.	.
CCC(Cc1ccccc1)NC(=O)CCn1cccc1 (stereo not given)	0	-17	16*	0.3	-6	0.52	5
CC(C)N(C(=O)COC(=O)[C@H](C)NC(N)=O)c1ccccc1	0	-3	15*	-0.17	-14	1.1	3
Cc1ccc(C)c(NC(=O)c2cnc3n(c2=O)CCS3)c1	-9	22	29*	.	-1	-0.47	20*
COC(=O)CSc1nnc(CNC(=O)c2ccccc2OC)n1-c1ccc(OC)cc1	2	-12	2	.	-9	.	.
Cc1cc(OC(=O)c2ccc(S(=O)(=O)N(C)C)cc2)c([N+](=O)[O-])c(=O)[nH]1	-9	-14	16*	.	2	0.077	6
Cc1ccc(CN2CCN(Cc3cnc(N(C)C)s3)CC2CCO)o1 (stereo not given)	0	12	3	0.55	1	0.65	.
SMILES	Redox H2O2 prof	Mdm2 ligase inh	p97 ATPase inh	Cl transport mod	PKD1 inh	ROMK primary	p97 confirm
Cc1cc(O)c(C=O)c2c1C(=O)Oc1c(CO)c(O)c3c(c1O2)C(O)OC3=O (stereo not given)	0	3	64*	0.21	12	.	24*
COc1ccccc1CNC(=O)C1CCN(S(=O)(=O)c2cccc3cccnc23)CC1	0	-8	7	-0.22	-4	.	.
O=C(CCNc1ccccc1)c1ccc2c(c1)OCO2	4	-11	3	-0.093	-13	0.62	.
CC(=O)Nc1cccc(-c2nc3ccc(NC(C)=O)cc3s2)c1	0	-9	16*	-0.0029	3	-0.54	8
Cc1cccc(C)c1NC1=NC(=S)N(c2ccc(C(=O)O)cc2)C12CCCCC2	0	2	0	0.68	9	-0.66	.
Cc1cc(C=C2C(=O)c3ccccc3C2=O)c(C)n1-c1ccc(C(=O)O)cc1	-1	-8	9	-2.1	1	-0.72	.
Cc1nc(-c2noc(-c3cccc(Cl)c3)n2)c(C(F)(F)F)o1	.	-11	-3	0.33	.	.	.
COc1ccc(-c2csc(NC(=O)c3nc(-c4ccccc4)oc3C)n2)cc1	1	-2	-1	1	0	.	.
N#Cc1cc2ccc(N3CCOCC3)cc2cc1C#N	1	-19	15*	0.3	2	.	19*
CCOc1ccccc1OCCCOc1ccc(C)cc1Br	-5	-19	-3	-0.13	6	-0.43	.
Cc1c(/C=N/Nc2nc3ccccc3[nH]2)c2ccccc2n1C	.	1	24*	-0.48	.	-1.7	17*
OCCNCc1ccc(OCc2ccc(Cl)cc2Cl)cc1	0	-12	0	1.4	0	-1	.
NC(=O)C1CCN(C(=O)Cc2ccc([N+](=O)[O-])cc2)CC1	0	-11	0	0.69	-2	1.2	.
c1ccc(CN2CCN(c3ncnc4c3[nH]c3ccccc34)CC2)cc1	3	-32	15*	-5.7*	-14	-3.7*	10
CC(Sc1ccsc1[N+](=O)[O-])C(=O)NCc1ccccc1 (stereo not given)	0	-15	16*	-0.25	-6	0.0034	8
C=CC[n+]1c(-c2ccc(OC)cc2)csc1NNC(=O)Nc1ccccc1	0	.	17*	.	-2	1.1	1
Cc1cccnc1-n1c(CCN2C(=O)c3ccccc3C2=O)nc2ccccc2c1=O	2	-4	3	.	-1	.	.
O=C(CSc1nc2ccc([N+](=O)[O-])cc2s1)c1ccc2ccccc2c1	.	-10	17*	0.64	.	.	8
CCCN1CCC(NC(=O)CCc2nnc(Cc3cc(OC)ccc3OC)o2)CC1	0	17	4	0.44	6	-0.18	.
CCC(=O)NC1=C(Cl)C(=O)C(NC(=O)CC)=C(Cl)C1=O	.	-4	19*	-3.3	.	.	12
CC(=O)CSc1nc2ccccc2s1	0	-26	5	1.3	-4	.	.
